Data reported in ChEMBL document CHEMBL3244270, “Nitrosoureidonucleosides” (1979).

Tests used:
Format in all cases: functional
[1] = Cytotoxicity against human Hep2 cells; conditions: HEp-2, read-out: ED50 (the source's name)
How it was run: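 H.Ep-2 cultures; ED50 taken as the concentration that holds growth of treated cells to 50% of untreated controls.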

[2] = system: L1210; assay: Cytotoxicity against mouse L1210 cells; conditions: read-out: ED50 (the source's name)
[3] = system: L1210; assay: In-vivo antitumor activity against mouse L1210 cells at 100 mg/kg
How it was run: (§1)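 Leukemia L1210 in vivo; compound given as a single dose on day 1 only, with dose in mg/kg. Read-out is life span of treated versus control animals, expressed as T/C %.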

[4] = system: L1210; assay: In-vivo antitumor activity against mouse L1210 cells at 25 mg/kg; how it was run: as §1
[5] = system: L1210; assay: In-vivo antitumor activity against mouse L1210 cells at 200 mg/kg; how it was run: as §1

| SMILES | EC50 [1] [µM] | other results |
| --- | --- | --- |
| CN(N=O)C(=O)NC[C@H]1O[C@@H](n2ccc(N)nc2=O)[C@H](O)[C@@H]1O | > 50 |  |
| Cc1cn([C@H]2C[C@H](NC(=O)N(C)N=O)[C@@H](CO)O2)c(=O)[nH]c1=O |  | EC50 [2]: 1 µM |
| CN(N=O)C(=O)N[C@H]1[C@@H](O)[C@H](n2ccc(=O)[nH]c2=O)O[C@@H]1CO | > 60 | T/C [3]: 122% |
| CN(N=O)C(=O)NC[C@H]1O[C@@H](n2ccc(=O)[nH]c2=O)[C@H](O)[C@@H]1O | > 50 |  |
| CN(N=O)C(=O)N[C@H]1[C@@H](O)[C@H](n2ccc(N)nc2=O)O[C@@H]1CO | > 50 | T/C [4]: 110% |
| CN(N=O)C(=O)N[C@H]1[C@@H](O)[C@H](n2cnc3c(N)ncnc32)O[C@@H]1CO | > 60 | T/C [3]: 123% |
| CNC(=O)N[C@H]1[C@@H](O)[C@H](n2cnc3c(N)ncnc32)O[C@@H]1CO | > 60 |  |
| CNC(=O)N[C@H]1[C@@H](O)[C@H](n2ccc(N)nc2=O)O[C@@H]1CO | > 60 |  |
| CN(N=O)C(=O)NC[C@H]1O[C@@H](n2cnc3c(N)ncnc32)[C@H](O)[C@@H]1O | 40 | T/C [5]: 106% |
| CN(N=O)C(=O)N[C@H]1[C@@H](O)[C@H](n2cnc3c(N)nc(Cl)nc32)O[C@@H]1CO | > 50 |  |
| CNC(=O)N[C@H]1[C@@H](O)[C@H](n2cnc3c(N)nc(Cl)nc32)O[C@@H]1CO | > 50 |  |
| CNC(=O)NC[C@H]1O[C@@H](n2cnc3c(N)ncnc32)[C@H](O)[C@@H]1O | > 60 | T/C [5]: 98% |
